Data published in ChEMBL document CHEMBL1914431, “Discovery of a novel series of nonacidic benzofuran EP1 receptor antagonists” (Bioorg Med Chem Lett, 2011).
≈ marks a conversion by molar mass, not a printed value. Each block holds one compound with its values, some of them ahead of it. Calls of active or inactive are those of the source. No cut-off for these calls is given here.

Columns and labels:
[1] = molecular target: T1, Prostaglandin E2 receptor EP1 subtype (Homo sapiens, UniProt P34995); experiment: Antagonist activity at human recombinant EP1 receptor expressed in CHO-K1 cells assessed as inhibition of PGE2-mediated intracellular calcium mobilization by FLIPR method; type: functional, cell-based
T1 sequence (P34995 whole entry): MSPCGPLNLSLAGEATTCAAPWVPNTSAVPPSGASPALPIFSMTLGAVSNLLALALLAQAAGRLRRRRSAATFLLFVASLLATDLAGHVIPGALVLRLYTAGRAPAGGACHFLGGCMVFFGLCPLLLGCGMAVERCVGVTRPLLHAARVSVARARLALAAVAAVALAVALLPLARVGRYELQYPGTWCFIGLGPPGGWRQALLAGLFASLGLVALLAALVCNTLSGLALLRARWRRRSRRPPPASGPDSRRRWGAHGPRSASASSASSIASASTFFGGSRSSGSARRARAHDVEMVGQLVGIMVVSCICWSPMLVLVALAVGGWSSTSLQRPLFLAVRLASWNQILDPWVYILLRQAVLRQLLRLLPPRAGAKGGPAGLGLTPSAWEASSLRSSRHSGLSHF

[2] = molecular target: T2, Prostaglandin E2 receptor EP3 subtype (Homo sapiens, UniProt P43115); experiment: Antagonist activity at human recombinant EP3 receptor expressed in CHO-K1 cells assessed as inhibition of PGE2-mediated intracellular calcium mobilization by FLIPR method; type: functional, cell-based
T2 sequence (P43115 whole entry): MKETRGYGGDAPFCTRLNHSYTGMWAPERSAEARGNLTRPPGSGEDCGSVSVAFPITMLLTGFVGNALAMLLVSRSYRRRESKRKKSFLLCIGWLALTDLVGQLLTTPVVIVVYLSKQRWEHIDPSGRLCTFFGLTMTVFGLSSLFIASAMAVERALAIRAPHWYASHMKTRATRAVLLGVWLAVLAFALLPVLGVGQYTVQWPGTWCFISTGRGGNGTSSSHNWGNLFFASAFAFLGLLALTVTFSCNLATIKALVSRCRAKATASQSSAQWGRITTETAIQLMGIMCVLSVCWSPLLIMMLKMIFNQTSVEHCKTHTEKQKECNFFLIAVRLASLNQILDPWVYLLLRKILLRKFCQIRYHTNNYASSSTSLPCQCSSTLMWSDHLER

[3] = molecular target: T1, Prostaglandin E2 receptor EP1 subtype; experiment: Displacement of [3H]PGE2 from human prostanoid EP1 receptor expressed in CHO-K1 cells after 30 mins by topcount liquid scintillation counting; type: cell-based
Method in brief: (§1)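 Radioligand binding at the EP1 receptor. Either [3H]-GW875240X or [3H]-PGE2 is the displaced ligand. Values are pIC50, means of at least three experiments.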

[4] = molecular target: T1, Prostaglandin E2 receptor EP1 subtype; experiment: Displacement of [3H]GW875240X from human prostanoid EP1 receptor expressed in CHO-K1 cells after 45 mins by topcount liquid scintillation counting; type: cell-based; method in brief: as §1
[5] = Drug level in blood of rat complete Freund's adjuvant-induced inflammatory pain model at 30 mg/kg, po after 1 hr; type: ADME, organism-based; set-up: dose 30 mg/kg, route oral; details: read-out: Drug uptake
Method in brief: (§2)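 Blood and brain samples are taken from CFA rats after oral dosing in 1% methylcellulose. Sampling is at 1 h post-dose, and at 3 h in the 5 mg/kg study. Concentrations are in µM or nM, n = 7 or n = 6 for blood and n = 3 for brain. The brain:blood ratio is calculated from the same rats.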

[6] = Solubility of the compound in simulated gastric fluid after 1 hr; type: physicochemical
Method in brief: (§3)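 Solubility is measured after 1 h in water, SGF, FaSSIF and FeSSIF, in µg/mL.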

[7] = Drug level in brain of rat complete Freund's adjuvant-induced inflammatory pain model at 30 mg/kg, po after 1 hr; type: ADME, organism-based; set-up: dose 30 mg/kg, route oral; details: read-out: Drug uptake; method in brief: as §2
[8] = Half life in rat at 1 mg/kg, iv; type: ADME, organism-based; set-up: dose 1 mg/kg, route intravenous; details: in vivo
[9] = Solubility of the compound in fasted state simulated intestinal fluid after 1 hr; type: physicochemical; method in brief: as §3
Liver microsomes = experiment: Intrinsic clearance in human liver microsomes; type: ADME, Microsome
[10] = Solubility of the compound in fed state simulated intestinal fluid after 1 hr; type: physicochemical; method in brief: as §3
P-gp [11] = experiment: Efflux ratio of the compound in MDCK cells expressing p-gp; type: ADME, cell-based, Canis lupus familiaris; details: dog, MDCK-MDR1
Method in brief: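 MDCK cell monolayers were used to measure permeability. The efflux ratio is reported alongside exact permeability (Pexact, nm/sec) and was used to judge whether the compound is a Pgp substrate.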

[12] = Ratio of drug level in brain to blood in rat complete Freund's adjuvant-induced inflammatory pain model at 5 mg/kg, po after 3 hrs; type: ADME, organism-based; set-up: dose 5 mg/kg, route oral; details: read-out: BBR; method in brief: as §2
[13] = Drug level in blood of rat complete Freund's adjuvant-induced inflammatory pain model at 10 mg/kg, po after 1 hr; type: ADME, organism-based; set-up: dose 10 mg/kg, route oral; details: read-out: Drug uptake; method in brief: as §2
[14] = Half life in rat at 3 mg/kg, po; type: ADME, organism-based; set-up: dose 3 mg/kg, route oral; details: in vivo
Method in brief: (§4)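 Rat oral pharmacokinetics at 3 mg/kg in 1% (w/v) aqueous methylcellulose. Bioavailability and half-life are derived.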

Rattus norvegicus [15] = experiment: Analgesic activity in po dosed rat assessed as reversal of complete Freund's adjuvant-induced inflammatory pain after 1 hr post dose; type: functional
Method in brief: (§5)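 Rat CFA inflammatory pain model. Oral dosing in 1% methylcellulose. Hypersensitivity reversal is read by weight bearing, at 1 h post-dose. The 5 mg/kg study was also read at 3 h. Dose-response groups were 3, 10 and 30 mg/kg, or 1, 3 and 10 mg/kg, with ED50 derived. Celecoxib at 10 mg/kg po served as the standard.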

P-gp [16] = experiment: Permeability across MDCK cells expressing p-gp; type: ADME, cell-based, Canis lupus familiaris; details: dog, MDCK-MDR1; read-out: permeability
Method in brief: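 MDCK cells. Passive permeability is reported as Pexact (nm/sec), and efflux ratio is used to assess Pgp substrate status.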

[17] = Lipophilicity, log D of compound at pH 7.4 by shake flask method; type: physicochemical; details: buffer
Method in brief: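 Log D is determined by the shake flask method at pH 7.4.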

[18] = Oral bioavailability in rat at 3 mg/kg; type: ADME, organism-based; details: in vivo; method in brief: as §4
Rattus norvegicus [19] = experiment: Analgesic activity in rat assessed as reversal of complete Freund's adjuvant-induced inflammatory pain at 5 mg/kg, po after 3 hrs post dose; type: functional, organism-based; set-up: dose 5 mg/kg; method in brief: as §5
[20] = Volume of distribution at steady state in rat at 1 mg/kg, iv; type: ADME, organism-based; set-up: dose 1 mg/kg, route intravenous; details: in vivo, read-out: Vdss
[21] = Blood clearance in rat at 1 mg/kg, iv; type: ADME, organism-based; set-up: dose 1 mg/kg, route intravenous
[22] = Drug level in blood of rat complete Freund's adjuvant-induced inflammatory pain model at 3 mg/kg, po after 1 hr; type: ADME, organism-based; set-up: dose 3 mg/kg, route oral; details: read-out: Drug uptake; method in brief: as §2
Rattus norvegicus [23] = experiment: Analgesic activity in rat assessed as reversal of complete Freund's adjuvant-induced inflammatory pain at 30 mg/kg, po after 1 hr post dose relative to 10 mg/kg of celecoxib; type: functional, organism-based; method in brief: as §5
[24] = Ratio of drug level in brain to blood in rat complete Freund's adjuvant-induced inflammatory pain model at 30 mg/kg, po after 1 hr; type: ADME, organism-based; set-up: dose 30 mg/kg, route oral; details: read-out: BBR; method in brief: as §2
Rattus norvegicus [25] = experiment: Analgesic activity in rat assessed as reversal of complete Freund's adjuvant-induced inflammatory pain at 5 mg/kg, po after 1 hr post dose; type: functional, organism-based; set-up: dose 5 mg/kg; method in brief: as §5

Ki [1]: 0.398 nM
Ki [2]: 1000 nM
IC50 [3]: 5.01 nM
SMILES: Cc1cc(C(=O)O)nn1Cc1cc(Cl)cc2cc(C(C)C)oc12

IC50 [4]: 50.1 nM
SMILES: Cc1cc(C(=O)O)nn1Cc1cc(Cl)cc2cc(C3CC3)oc12

IC50 [4]: 20 nM
SMILES: Cc1cc(C(=O)NCC2CCNCC2)nn1Cc1cc(Cl)cc2cc(-c3ccccc3)oc12

IC50 [4]: 6.31 nM
SMILES: Cc1cc(C(=O)NC[C@H]2CCCO2)nn1Cc1cc(Cl)cc2cc(-c3ccccc3)oc12

IC50 [4]: 39.8 nM
SMILES: Cc1cc(NC(=O)C2(F)CCNCC2)nn1Cc1cc(Cl)cc2cc(-c3ccccc3)oc12

IC50 [4]: 2 nM
SMILES: Cc1cc(C(=O)O)nn1Cc1cc(Cl)cc2cc(-c3ccccc3)oc12

IC50 [4]: 5.01 nM
SMILES: Cc1cc(C(=O)NC2CC2)nn1Cc1cc(Cl)cc2cc(-c3ccccc3)oc12

IC50 [4]: 5.01 nM
SMILES: Cc1cc(C(N)=O)nn1Cc1cc(Cl)cc2cc(-c3ccccc3)oc12

The next lines start with the compound.

SMILES: CCCc1cc2cc(Cl)cc(Cn3nc(C(=O)O)cc3C)c2o1
IC50 [4]: 25.1 nM

SMILES: Cc1cc(C(=O)O)nn1Cc1cc(Cl)cn2nc(C(C)C)cc12
IC50 [4]: > 1000 nM

SMILES: Cc1cc(C(=O)O)nn1Cc1cc(Cl)cc2oc(C(C)C)cc12
IC50 [4]: 251 nM

SMILES: Cc1cc(C(=O)NN2CCOCC2)nn1Cc1cc(Cl)cc2cc(C(C)C)oc12
concentration at 1 h [5]: 10.2 µM
solubility at 1 h [6]: 1 µg/mL (≈ 2.4 µM)
concentration at 1 h [7]: 11.3 µM
half-life [8]: 0.5 h
solubility at 1 h [9]: 5 µg/mL (≈ 12 µM)
CL (Liver microsomes): 1.1 mL/min/g
solubility at 1 h [10]: 71 µg/mL (≈ 170 µM)
IC50 [3]: 50.1 nM
efflux ratio (P-gp [11]): 0.9
Kp at 3 h [12]: 1.15
concentration at 1 h [13]: 5.61 µM
half-life [14]: 1.7 h
ED50 (Rattus norvegicus [15]): 14.7 mg/kg
Papp (P-gp [16]): 67.1 ×10⁻⁶ cm/s
logD [17]: 2.6
bioavailability [18]: 19%
Activity (Rattus norvegicus [19]): inactive
Vd [20]: 3 L/kg
clearance [21]: 85 mL/min/kg
concentration at 1 h [22]: 1.95 µM
Activity (Rattus norvegicus [23]): Active
Kp at 1 h [24]: 1.05
Activity (Rattus norvegicus [25]): Active

SMILES: Cc1cc(-c2nc3ccccc3[nH]2)nn1Cc1cc(Cl)cc2cc(C(C)C)oc12
IC50 [3]: 50.1 nM

SMILES: Cc1cc(C(=O)O)nn1Cc1cc(Cl)cn2cc(C(C)C)cc12
IC50 [3]: 126 nM

SMILES: Cc1cc(C(=O)NN2CCCCC2)nn1Cc1cc(Cl)cc2cc(C(C)C)oc12
IC50 [3]: 100 nM
